Article PMC10125337 (ACS Bio & Med Chem Au, 2023)
Where a SMILES comes first, the peptide text is derived from it. Where no end group is shown, it is not given here. [ ]: non-standard residue; d: D form.

B1: NT-13 (peptide)
peptide: [dL][dP][dF][dF][dA][dE]-NH2
modifications: N-terminus assumed
SMILES: CC(C)C[C@@H](N)C(=O)N1CCC[C@@H]1C(=O)N[C@H](Cc1ccccc1)C(=O)N[C@H](Cc1ccccc1)C(=O)N[C@H](C)C(=O)N[C@H](CCC(=O)O)C(N)=O
B2: NT-02 (peptide)
peptide: [dK][dL][dL][dF][dF][dA]-NH2
modifications: N-terminus assumed
SMILES: CC(C)C[C@@H](NC(=O)[C@H](N)CCCCN)C(=O)N[C@H](CC(C)C)C(=O)N[C@H](Cc1ccccc1)C(=O)N[C@H](Cc1ccccc1)C(=O)N[C@H](C)C(N)=O
B3: NT-03 (peptide)
peptide: [dK][dL][dL][dF][dF]-NH2
modifications: N-terminus assumed
SMILES: CC(C)C[C@@H](NC(=O)[C@H](N)CCCCN)C(=O)N[C@H](CC(C)C)C(=O)N[C@H](Cc1ccccc1)C(=O)N[C@H](Cc1ccccc1)C(N)=O

Key:
Aβ42 peptide [1] = biological target: T1, Aβ42 peptide (Homo sapiens, UniProt P05067); assay: ThT fluorescence assay of Aβ42 aggregation inhibition; format: biochemical; conditions: 72 h, 37 °C; for inhibition of Aβ42 aggregation (ThT assay): peptide 5 µM + Aβ42 5 µM; for inhibition of Aβ42 peptide aggregation (ThT assay): peptide 160 µM + Aβ42 5 µM
T1 sequence (P05067 672-713): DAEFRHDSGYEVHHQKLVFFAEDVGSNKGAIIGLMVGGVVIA

[2] = test system: Aβ42-induced apoptosis in PC-12-derived neurons; assay: Apoptosis assay; format: cell-based, rat; conditions: Aβ42 10 µM + NT peptide 10 µM, 24 h, n = 3
Serum stability = format: in vitro ADME; conditions: human, 50% human serum
Outline: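 Test peptide at 150 μM final in 50% human serum, 37 °C. Aliquots were taken at 0, 6, 12, 24, 48 and 72 h and mixed 1:1 with acetonitrile to precipitate serum proteins. Samples were held 30 min at 4 °C, then centrifuged at 10,000 rpm for 30 min at 4 °C. The supernatant was analysed by RP-HPLC for percentage of intact peptide. Compound-free serum served as blank.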

Aβ42 peptide [3] = biological target: T1, Aβ42 peptide; assay: FTIR spectroscopy of β-sheet content; conditions: Aβ42 20 µM + peptide 20 µM, PBS pH 7.4, 37 °C, 7 days; β-sheet 1610–1640, α-helix 1640–1660 cm^–1
Aβ42 peptide [4] = biological target: T1, Aβ42 peptide; assay: HR-TEM of fibril formation; conditions: for Aβ42 fibril structure after coincubation (HR-TEM): Aβ42 coincubated with peptide at 37 °C for 7 days; for fibril formation of the peptide incubated alone (HR-TEM): 7 days, 37 °C
MTT cell viability = format: cell-based; conditions: rat, NGF-differentiated PC-12-derived neurons
Outline: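 PC-12 cells seeded at 1×10^4/well and grown 24 h at 37 °C, 5% CO2. At 50–60% confluence they were differentiated with 100 ng/mL NGF in DMEM with reduced horse serum. Test peptide (5–160 μM) was added for 24 h. MTT (5 mg/mL in PBS) was added for 4 h at 37 °C, and formazan was dissolved in DMSO/methanol 1:1. A570 was read; viability = (treated − blank)/(control − blank) × 100.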

[5] = biological target: amyloid beta (1–42) peptide (human); assay: ITC
Sequence of amyloid beta (1–42) peptide (human) (P05067 672-713): as above

| Ka [5] [M⁻¹] | Molecule | inhibition of Aβ42 aggregation (ThT assay) (Aβ42 peptide [1]) [%] | inhibition of Aβ42 peptide aggregation (ThT assay) (Aβ42 peptide [1]) | apoptotic cells (PI fluorescence intensity) [2] [fold] | remaining at 72 h, 150 μM (Serum stability) [%] | Aβ42 fibril structure after coincubation (HR-TEM) (Aβ42 peptide [4]) | fibril formation of the peptide incubated alone (HR-TEM) (Aβ42 peptide [4]) | viability at 24 h, 160 µM (MTT cell viability) [%] | other results |
| --- | --- | --- | --- | --- | --- | --- | --- | --- | --- |
|  | CC(C)C[C@@H](N)C(=O)N1CCC[C@@H]1C(=O)N[C@H](Cc1ccccc1)C(=O)N[C@H](Cc1ccccc1)C(=O)N[C@H](C)C(=O)N[C@H](CCC(=O)O)C(N)=O [NT-13] (H-[dL][dP][dF][dF][dA][dE]-NH2) | 48.41 | ~79.88% | 4.13 | 90.4 | Absence of the fibril structure | no fibril formation was observed |  | FTIR C=O amide peak of Aβ42 treated with peptide (Aβ42 peptide [3]): 1645.94 cm^–1 |
|  | CC(C)C[C@@H](N)C(=O)N[C@H](CC(C)C)C(=O)N[C@H](Cc1ccccc1)C(=O)N[C@H](Cc1ccccc1)C(=O)N[C@H](C)C(N)=O [NT-06] (H-[dL][dL][dF][dF][dA]-NH2) |  |  |  |  |  |  | 71.7 |  |
|  | CC(C)C[C@@H](NC(=O)[C@H](N)CCCCN)C(=O)N[C@@H](C(=O)N[C@H](Cc1ccccc1)C(=O)N[C@H](Cc1ccccc1)C(N)=O)C(C)C [NT-15, reference compound] | 41.87 |  |  |  |  |  |  |  |
|  | CC(C)C[C@@H](N)C(=O)N[C@H](Cc1ccccc1)C(=O)N[C@H](Cc1ccccc1)C(=O)N[C@H](C)C(=O)N[C@H](CCC(=O)O)C(N)=O [NT-08] (H-[dL][dF][dF][dA][dE]-NH2) |  |  |  |  |  |  | 50.1 |  |
|  | CC(C)C[C@@H](NC(=O)[C@H](N)CCCCN)C(=O)N[C@H](CC(C)C)C(=O)N[C@H](Cc1ccccc1)C(=O)N[C@H](Cc1ccccc1)C(=O)N[C@H](C)C(N)=O [NT-02] (H-[dK][dL][dL][dF][dF][dA]-NH2) | 57.61 | about 78.96% | 2.84 | 95.5 | Absence of the fibril structure | no fibril formation was observed |  | FTIR C=O amide peak of Aβ42 treated with peptide (Aβ42 peptide [3]): 1642.76 cm^–1 |
|  | CC(C)C[C@@H](N)C(=O)N[C@H](CC(C)C)C(=O)N[C@H](Cc1ccccc1)C(=O)N[C@H](Cc1ccccc1)C(N)=O [NT-07] (H-[dL][dL][dF][dF]-NH2) |  |  |  |  |  |  | 42.5 |  |
|  | CC(C)C[C@@H](NC(=O)[C@H](N)CCCCN)C(=O)N[C@H](CC(C)C)C(=O)N[C@H](Cc1ccccc1)C(=O)N[C@H](Cc1ccccc1)C(N)=O [NT-03] (H-[dK][dL][dL][dF][dF]-NH2) | 54.26 | ~80.63% | 6.21 | 91.6 | Absence of the fibril structure | no fibril formation was observed |  |  |
| 142000 | B1 |  |  |  |  |  |  |  |  |
| 2.25e+06 | B2 |  |  |  |  |  |  |  |  |
| 3.47e+06 | B3 |  |  |  |  |  |  |  |  |
